PMC12177174 (iScience, 2025)
Several values for one entry are separate records, joined by “and”; a condition that tells them apart may be missing. Identical values can stand only once.

Key:
[1] = Phase 1 Part 1; format: in vivo, homo sapiens
Outline: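 Healthy adults were randomized to one oral dose of test compound (7, 20 or 40 mg; 6 active, 2 placebo per cohort), with a sentinel pair per cohort. Participants stayed in the unit ≥72 h post-dose, with follow-up at 6 ± 1 day. Adverse events were graded by CTCAE, and relatedness was assessed by the investigator. Placebo participants were pooled across cohorts.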

[2] = Pharmacokinetics Part 2, once daily oral dosing, plasma and urine; format: in vivo, homo sapiens
Outline: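 Oral test compound or placebo was given once each morning at 5, 15 or 20 mg on day 1 and days 3–16. Plasma was sampled over 48 h after the day 1 dose and after the day 16 dose, with troughs pre-dose on days 4, 5, 6, 9 and 12. Urine was collected in intervals on days 1 and 16. Quantitation was by LC-MS/MS after protein precipitation.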

[3] = tested on: Wnt7a; experiment: Serum high-throughput proteomics; format: in vivo, homo sapiens; settings: study day 16, 5, 15, 20 mg
[4] = tested on: CTX-1; experiment: Serum bone turnover biomarker CTX-1; format: in vivo, homo sapiens
Outline: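 Participants got test compound (5, 15 or 20 mg) or placebo once daily on day 1 and days 3–16. Serum was drawn at screening and pre-dose on days 1, 5, 7, 12 and 16, and on days 22 (±1) and 45 (±2), at the same time as baseline. CTX-1, P1NP and osteocalcin were measured by electrochemiluminescence immunoassay and BSAP by sandwich ELISA. Results are percent change from baseline versus pooled placebo.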

[5] = Pharmacokinetics Part 1, single oral dose, plasma and urine; format: in vivo, homo sapiens
Outline: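 Healthy adults (men and women of non-child-bearing potential) got one oral dose of test compound (7, 20 or 40 mg; 6 per cohort) or placebo. Plasma was sampled pre-dose, at 15 and 30 min, and at 1–48 h (72 h at 40 mg only). Urine was collected over 0–72 h intervals. Analysis was LC-MS/MS after protein precipitation (plasma 1.00–6000 nmol/L). t½ = ln(2)/λz. Dose proportionality was assessed graphically and by power model.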

[6] = tested on: alveolar epithelial type II cells; settings: cited from earlier work
[7] = tested on: Wnt16; experiment: Serum high-throughput proteomics; format: in vivo, homo sapiens; settings: study day 16
[8] = tested on: AXIN2 mRNA; experiment: Target engagement: AXIN2 mRNA; format: in vivo, homo sapiens; settings: skin
Outline: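 Hair follicles (2 mm micropunch) and skin biopsies (4 mm) were taken from the lower back of the head on day −1 and on day 16, 8 ± 2 h after the last of 14 consecutive once-daily doses. AXIN2 mRNA was measured by qRT-PCR and normalized to the geometric mean of HPRT1, IPO8 and POLR2A. Fold change from baseline was calculated by 2^−ΔΔCt, versus 8 pooled placebo participants.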

For Cc1cc(-c2nccc3c2ccn3CC(=O)Nc2ccc(-c3cnccn3)cn2)ccn1 [AZD5055], the Abdominal pain upper ([1]; Part 1 SAD pooled, n=18) was 1 (5.6) n (%), the Application site scab ([1]; Part 1 SAD pooled, n=18) was 1 (5.6) n (%) and the Cardiac disorders ([1]; Part 1 SAD pooled, n=18) was 1 (5.6) n (%). For the same compound, the Coronavirus infection ([1]; Part 1 SAD pooled, n=18) was 0 n (%), the Cough ([1]; Part 1 SAD pooled, n=18) was 0 n (%) and the Dermatitis contact ([1]; Part 1 SAD pooled, n=18) was 0 n (%). The Dizziness ([1]; Part 1 SAD pooled, n=18) was 1 (5.6) n (%), the Dysgeusia ([1]; Part 1 SAD pooled, n=18) was 0 n (%) and the Epistaxis ([1]; Part 1 SAD pooled, n=18) was 0 n (%). The Erythema ([1]; Part 1 SAD pooled, n=18) was 0 n (%), the Folliculitis ([1]; Part 1 SAD pooled, n=18) was 0 n (%) and the Gastrointestinal disorders ([1]; Part 1 SAD pooled, n=18) was 1 (5.6) n (%). The “General disorders and administration site conditions” value ([1]; Part 1 SAD pooled, n=18) was 2 (11.1) n (%), the Headache ([1]; Part 1 SAD pooled, n=18) was 0 n (%) and the Infections and infestations ([1]; Part 1 SAD pooled, n=18) was 0 n (%). For the same compound, the “Injury, poisoning and procedural complications” value ([1]; Part 1 SAD pooled, n=18) was 0 n (%), the Limb injury ([1]; Part 1 SAD pooled, n=18) was 0 n (%) and the “Medical device site dermatitis” value ([1]; Part 1 SAD pooled, n=18) was 1 (5.6) n (%). The Nasal discomfort ([1]; Part 1 SAD pooled, n=18) was 0 n (%), the Nausea ([1]; Part 1 SAD pooled, n=18) was 1 (5.6) n (%) and the Nervous system disorders ([1]; Part 1 SAD pooled, n=18) was 1 (5.6) n (%). The “Participants with ≥1 TEAE” value ([1]; Part 1 SAD pooled, n=18) was 4 (22.2%) n (%) and 4 (22.2) n (%), the “Participants with ≥1 TEAE leading to discontinuation of investigational product” value ([1]; Part 1 SAD pooled, n=18) was 0 n (%) and the “Participants with ≥1 TEAE of grade 1 severity” value ([1]; Part 1 SAD pooled, n=18) was 4 (22.2) n (%). For the same compound, the “Participants with ≥1 TEAE of grade 2 severity” value ([1]; Part 1 SAD pooled, n=18) was 0 n (%), the “Participants with ≥1 TEAE of grade 3 severity” value ([1]; Part 1 SAD pooled, n=18) was 0 n (%) and the “Participants with ≥1 TESAE” value ([1]; Part 1 SAD pooled, n=18) was 0 n (%). For the same compound, the Photophobia ([1]; Part 1 SAD pooled, n=18) was 0 n (%), the Post procedural erythema ([1]; Part 1 SAD pooled, n=18) was 0 n (%) and the Post procedural inflammation ([1]; Part 1 SAD pooled, n=18) was 0 n (%). For the same compound, the Procedural pain ([1]; Part 1 SAD pooled, n=18) was 0 n (%), the “Respiratory, thoracic and mediastinal disorders” value ([1]; Part 1 SAD pooled, n=18) was 1 (5.6) n (%) and the “Sensation of foreign body” value ([1]; Part 1 SAD pooled, n=18) was 0 n (%). For the same compound, the Skin abrasion ([1]; Part 1 SAD pooled, n=18) was 0 n (%), the “Skin and subcutaneous tissue disorders” value ([1]; Part 1 SAD pooled, n=18) was 0 n (%) and the Suture rupture ([1]; Part 1 SAD pooled, n=18) was 0 n (%). For the same compound, the Ventricular tachycardia ([1]; Part 1 SAD pooled, n=18) was 1 (5.6) n (%), the “Vessel puncture site haematoma” value ([1]; Part 1 SAD pooled, n=18) was 0 n (%) and the Vision blurred ([1]; Part 1 SAD pooled, n=18) was 0 n (%). For the same compound, the Vomiting ([1]; Part 1 SAD pooled, n=18) was 1 (5.6) n (%), the Wheezing ([1]; Part 1 SAD pooled, n=18) was 1 (5.6) n (%) and the “Deaths, SAEs, AEs of CTCAE grade 3 or higher” value ([1]; Parts 1 and 2) was “No deaths, serious adverse events (SAEs) or AEs of CTCAE grade 3 or higher were reported”. For the same compound, the “Participants with a TEAE of nsVT during the study” value ([1]; Parts 1 and 2) was “Three”, the “clinical laboratory results, vital signs, physical examinations, ECGs, oxygen saturation” value ([1]; Parts 1 and 2) was “no clinically significant changes” and the “Overall safety and tolerability” value ([1]; both study parts) was “safe and well tolerated”. The “Dose proportionality of systemic exposure” value ([2]; after 14 consecutive days of once daily treatment, 5-20 mg) was “increased in a dose-proportional manner”, the mean terminal half-life ([2]; following repeated once daily dosing) was 12 to 17 h and the “AZD5055 dose excreted unchanged in urine” value ([2]; in vivo) was “Approximately 3%”. The mean renal clearance ([2]; in vivo) was 0.2 to 0.3 L/h, the “Steady state conditions in plasma reached” value ([2]; once daily dosing) was ≤ 5 doses and the accumulation ratio ([2]; once daily dosing) was ≤ 2. The “Serum Wnt7a levels” value [3] was “reduced on study day 16 for all AZD5055 dose levels evaluated”, the “estimated increase in serum CTX-1 compared with the placebo group” value ([4]; 15 mg QD for 14 days) was 17.5% and the “estimated increase in serum CTX-1 compared with the placebo group” value ([4]; 20 mg QD for 14 days) was 32.8%. The “mean terminal elimination half-life” value ([5]; after a single dose, across dose cohorts) was 10 to 11 h, the “median time to maximum plasma concentration (tmax)” value ([5]; oral, across dose cohorts) was 1 to 1.5 h and the “Dose proportionality (power-model approach)” value ([5]; single doses 7-40 mg) was “behaves dose-proportionally”. For the same compound, the “differentiation of alveolar epithelial type II cells into alveolar type I cells” value [6] was “increasing differentiation of alveolar epithelial type II cells into alveolar type I cells”, the “Serum Wnt16 levels” value [7] was “reduced on study day 16 at the 15 and 20 mg AZD5055 dose levels” and the “reduction of median AXIN2 mRNA levels” value ([8]; 15 and 20 mg cohorts) was 50%–60%. For the same compound, the “AXIN2 mRNA expression vs placebo-treated participants” value ([8]; all dose levels, after 14 consecutive days of dosing) was “significantly reduced from baseline”.
